From the RNAGym collection of RNA variant scans (doi:10.1126/science.aae0568) come the findings set out here.

Fewer inactive variants are shown than the library holds.

B1: tRNA (parent)
chain: GUUCCGUUGGCGUAAUGGUAACGCGUCUCCCUCCUAAGGAGAAGACUGCGGGUUCGAGUCCCGUACGGAACG

In the data set the parent is B1. Put plainly: yeast fitness relative to wild type (ratio to wild type); higher = fitter; tRNA-Arg(CCU), competitive growth, 37 C, YPD. The method in brief:
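Changes in genotype frequencies gave Darwinian fitness relative to wild type. Frequencies were read by 100-nucleotide paired-end sequencing of gene amplicons before and after pooled Saccharomyces cerevisiae strains, carrying tRNA-Arg(CCU) gene variants at the native locus, were competed in YPD at 37°C for 24 hours in six replicates. A genotype was kept only with ≥ 100 starting reads, and estimates < 0.5 were set to 0.5.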
Take C22U C49G U53A G63C: the yeast fitness was determined as 0.609.

For C22G U28A C31G C55A G68C, the yeast fitness came out at 0.539.

For C22U C27G U28G U32G, the yeast fitness was no more than 0.5.

On to C22U C24U A36C A45G G56C, for which the yeast fitness was no more than 0.5.

Turning to C22U C27U A42U A43U U47C, the yeast fitness is no more than 0.5.

Consider C22G C34A G41A, for which the yeast fitness is no more than 0.5.

Take C22G C49A G56C G58C C60A: the yeast fitness is no more than 0.5.

C22U C34G G48C: the yeast fitness is no more than 0.5.

In the case of C22G U35A U47C C55U, the yeast fitness was no more than 0.5.

On to C22G C49G G68A, for which the yeast fitness turned out to be 0.529.

Take C22G U26G C27G U53A: the yeast fitness is no more than 0.5.

As for C22G G48C, the yeast fitness was found to be 0.811.

For C22G G51A A70U, the yeast fitness stood at 0.665.

Take C22G G67C: the yeast fitness turned out to be 0.97.

On to C22G U54A C55U, for which the yeast fitness was no more than 0.5.

Regarding C22G G23C C27A U28C, the yeast fitness stood at 0.533.

In the case of C22U C27U G51A A57U C61G, the yeast fitness is no more than 0.5.

Consider C22G C46U, for which the yeast fitness was determined as 0.929.

C22U C61G: the yeast fitness worked out at 0.586.

For C22U C61A, the yeast fitness amounted to 0.612.

On to C22G G52C G58C A65U, for which the yeast fitness was 0.592.

For C22U C34G A40C C46G, the yeast fitness was no more than 0.5.

In the case of C22G G68C, the yeast fitness turned out to be 0.696.

On to C22G G68U, for which the yeast fitness was 0.865.

With C22U C30U C49G, the yeast fitness turned out to be 0.556.

With C22G U32C G58A, the yeast fitness was 0.654.

For the variant C22U C30A U64A, the yeast fitness worked out at 0.574.

With C22G C66U A69U, the yeast fitness was determined as 0.685.

With C22G C66U A69C, the yeast fitness turned out to be 0.564.

In the case of C22U C31G A36U, the yeast fitness is no more than 0.5.

C22U C61A C62U: the yeast fitness worked out at 0.586.

For the variant C22U C31G G51C C62A, the yeast fitness is no more than 0.5.

Consider C22U C33U A69C, for which the yeast fitness was 0.522.

With C22U A36C C49U A65G, the yeast fitness was 0.528.

C22U A45G G56C: the yeast fitness worked out at 0.602.

Turning to C22U C30G, the yeast fitness was 0.515.

As for C22U C30A, the yeast fitness was 0.706.

C22U C30U: the yeast fitness turned out to be 0.758.

Turning to C22U C30U C33U A45C G56C G68C, the yeast fitness was no more than 0.5.

C22G U59C: the yeast fitness was found to be 0.864.

Take C22U C46G C49G A57G: the yeast fitness is no more than 0.5.

For C22U A42U, the yeast fitness amounted to 0.749.

Take C22U A42G: the yeast fitness stood at 0.794.

Turning to C22U A42C, the yeast fitness was determined as 0.808.

Turning to C22U A42G C55G, the yeast fitness was determined as 0.567.

As to C22G G44C, the yeast fitness amounted to 0.942.

Consider C22U A40C C62U, for which the yeast fitness was found to be 0.648.

On to C22U A36C A45C, for which the yeast fitness is no more than 0.5.

As for C22U C24A A43U A57G, the yeast fitness is no more than 0.5.

As for C22U C33U A43U G52A, the yeast fitness is no more than 0.5.

With C22G C33A C49G, the yeast fitness came out at 0.592.

C22U C29G A42G: the yeast fitness came to 0.697.

On to C22U A45U A69U, for which the yeast fitness was 0.804.

On to C22U A45U, for which the yeast fitness came out at 0.909.

As to C22U A45C, the yeast fitness worked out at 0.75.

Consider C22G U35A G58A G67U, for which the yeast fitness was no more than 0.5.

For C22G U64A, the yeast fitness came out at 0.696.

As to C22U C24U, the yeast fitness was determined as 0.885.

With C22U C24G, the yeast fitness worked out at 0.583.

For C22U A40U C61A G68A, the yeast fitness is no more than 0.5.

Take C22G U47C A65U: the yeast fitness worked out at 0.64.

For C22G U32C A42C G48C C55G, the yeast fitness is no more than 0.5.

Regarding C22G U53G C55U, the yeast fitness was no more than 0.5.

As to C22U A57U C66U, the yeast fitness amounted to 0.553.

In the case of C22U C27A A45G G48C, the yeast fitness was no more than 0.5.

As for C22U A36C C66A, the yeast fitness is no more than 0.5.

Regarding C22U C31U C60G A70G, the yeast fitness was no more than 0.5.

In the case of C22G U28A G44A, the yeast fitness is no more than 0.5.

Take C22U A40G G63C G67C A69U: the yeast fitness is no more than 0.5.

For the variant C22U C27G G41A C55U, the yeast fitness is no more than 0.5.

Consider C22U C24G U28A A45C A57C C61U, for which the yeast fitness amounted to 0.581.

On to C22G U26G C66U, for which the yeast fitness is no more than 0.5.

Regarding C22U C46A C66U, the yeast fitness is no more than 0.5.

Turning to C22G U47G A65C, the yeast fitness is no more than 0.5.

In the case of C22G G50U, the yeast fitness came out at 0.873.

As to C22U A40C C66U, the yeast fitness worked out at 0.523.

As to C22G G25C A37G A65U, the yeast fitness is 0.576.

C22G G63A G68U: the yeast fitness was no more than 0.5.

As to C22U C24U U47C, the yeast fitness is 0.705.

Turning to C22U A43G A45C C46G G63A, the yeast fitness was 0.635.

Regarding C22U C31G C60G, the yeast fitness was no more than 0.5.

As for C22U C27G A40G A42G, the yeast fitness is no more than 0.5.

As to C22G C62G A65U, the yeast fitness was 0.534.

C22U A42G A45C C55G: the yeast fitness was no more than 0.5.

Consider C22G C34G, for which the yeast fitness turned out to be 0.612.

With C22G C34A, the yeast fitness came out at 0.757.

Regarding C22U A40G A43U C46G C49G C62U U64C, the yeast fitness was no more than 0.5.

Turning to C22G G41A C62A G63C, the yeast fitness worked out at 0.615.

In the case of C22G G23C G39A A45C C49U C61U G68A, the yeast fitness was no more than 0.5.

As for C22U C30G A65C C66U, the yeast fitness was found to be 0.62.

C22G U35C C46U C55G: the yeast fitness was no more than 0.5.

C22U A40U A65U: the yeast fitness is no more than 0.5.

For the variant C22G C31U C46U A69U, the yeast fitness came to 0.526.

Turning to C22G C31U A65G, the yeast fitness came to 0.867.

As for C22U C62A, the yeast fitness was 0.856.

For C22U C62G, the yeast fitness amounted to 0.778.

C22U C62U: the yeast fitness came out at 0.867.

For C22G G38U A42U, the yeast fitness was no more than 0.5.

For the variant C22G C61G, the yeast fitness worked out at 0.684.

Consider C22G G38A, for which the yeast fitness is 0.776.

Take C22U A37U G50C: the yeast fitness stood at 0.634.

With C22G C62U A69U, the yeast fitness turned out to be 0.591.

In the case of C22G C34A G56C, the yeast fitness was no more than 0.5.

Regarding C22G U53G, the yeast fitness was found to be 0.503.

As for C22G U53A, the yeast fitness was 0.673.

As for C22G C31U C66G, the yeast fitness was 0.512.

Regarding C22U A42G A45C, the yeast fitness is no more than 0.5.

As for C22U A40U A43G A65U, the yeast fitness came out at 0.536.

In the case of C22U C24A A43C C55U, the yeast fitness was no more than 0.5.

Consider C22U C60U C61A G63C A65U, for which the yeast fitness was no more than 0.5.

For the variant C22U C31G G56U, the yeast fitness is 0.528.

Regarding C22U C30A C55G, the yeast fitness was no more than 0.5.

Regarding C22U C55G C62A, the yeast fitness was no more than 0.5.

Regarding C22G U26C C33U A37U A40C G63C, the yeast fitness is no more than 0.5.

Consider C22G G51C G58A, for which the yeast fitness is no more than 0.5.

For C22G C46A C62U G63A, the yeast fitness came to 0.651.

Consider C22U C24G C30G G41C, for which the yeast fitness is no more than 0.5.

For C22U A42U G51C C62U A70U, the yeast fitness came to 0.505.

Take C22U A36G G51A C66U: the yeast fitness is 0.588.

For the variant C22U C60U G67A, the yeast fitness was 0.643.

On to C22U C24U U28C C29G C33A G68C, for which the yeast fitness was determined as 0.569.

For C22U C24U U35A A42C A57C, the yeast fitness is 0.638.

As for C22U C29A C34A G41C A45C U47A C55A, the yeast fitness was no more than 0.5.

Consider C22G G25A A37U G39A U47A, for which the yeast fitness was no more than 0.5.

Take C22U C24U C46U: the yeast fitness worked out at 0.654.

With C22G G51C, the yeast fitness is 0.738.

As for C22G G51A, the yeast fitness turned out to be 0.749.

As for C22U A36C C55U U59A, the yeast fitness was no more than 0.5.

Take C22U A37G: the yeast fitness worked out at 0.662.

Take C22G G52C G68C: the yeast fitness is no more than 0.5.

On to C22U C29U C49A, for which the yeast fitness is no more than 0.5.

On to C22G G44C C60U, for which the yeast fitness was determined as 0.762.

On to C22U C24A C27U A43C, for which the yeast fitness was no more than 0.5.

For the variant C22U C31G G50A, the yeast fitness was determined as 0.606.

Take C22U C24G A36C A70C: the yeast fitness is no more than 0.5.

For C22U C27U G44C, the yeast fitness is 0.659.

Take C22U C49U U64A A70U: the yeast fitness was no more than 0.5.

Take C22G C62A: the yeast fitness was 0.787.

On to C22G C49U C60A, for which the yeast fitness was no more than 0.5.

Consider C22U A40C G58C A69U, for which the yeast fitness was no more than 0.5.

In the case of C22G G51A A57U, the yeast fitness is no more than 0.5.

For the variant C22U C31U, the yeast fitness was determined as 0.94.

For the variant C22U C31G, the yeast fitness is 0.834.

As to C22U G23A C46U, the yeast fitness was no more than 0.5.

In the case of C22U C24U C33G C55G, the yeast fitness is no more than 0.5.

Regarding C22U C33U A42U A69C, the yeast fitness was determined as 0.629.

Take C22U C24G U35C G56C: the yeast fitness is no more than 0.5.

C22G G23C G50C C55A C60A: the yeast fitness is no more than 0.5.

With C22G C34A A40C A45U, the yeast fitness amounted to 0.665.

With C22U G23C, the yeast fitness is 0.722.

C22U G23A: the yeast fitness was found to be 0.591.

For C22G G52A U53A, the yeast fitness is no more than 0.5.

As to C22U C33G G41C G56C G58A G63C A65U, the yeast fitness is no more than 0.5.

As to C22U C33G G58A C66U, the yeast fitness is 0.595.

With C22G U32G G48A G52A, the yeast fitness is no more than 0.5.

C22G C33U A36C A40U: the yeast fitness amounted to 0.665.

For the variant C22U C24A C29A A36C, the yeast fitness is no more than 0.5.

Consider C22U C34U C55U, for which the yeast fitness was 0.586.

For C22U C49G U53A A65G, the yeast fitness is no more than 0.5.

Take C22G C31U A70U: the yeast fitness turned out to be 0.661.

As to C22U C49U G58A, the yeast fitness was 0.621.

For the variant C22G U26C, the yeast fitness turned out to be 0.971.

Turning to C22U C30U A37U C46G U64A G67A, the yeast fitness was no more than 0.5.

Regarding C22G U54A, the yeast fitness is 0.591.

Turning to C22G U54C, the yeast fitness came to 0.775.

In the case of C22G G63C G68U, the yeast fitness stood at 0.52.

Regarding C22U C30U A37G G68A, the yeast fitness was no more than 0.5.
